Assay outcomes (PubChem)
hDAT+cocaine = changed human dopamine transporter uptake under cocaine IC80; B-score at 10 µM; actives 1.3% (n = 110,000); AID 449768; LLC-PK1 hDAT cells, [14C]-dopamine uptake with cocaine IC80; actives deviate in either direction; Q01959;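 active means Z score or B-score, a plate-position-corrected score, falls beyond the plate's 99.7% confidence bounds, in either direction; inactive means both scores lie inside the 99.7% bounds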
Target sequence (Q01959 whole entry, looked up): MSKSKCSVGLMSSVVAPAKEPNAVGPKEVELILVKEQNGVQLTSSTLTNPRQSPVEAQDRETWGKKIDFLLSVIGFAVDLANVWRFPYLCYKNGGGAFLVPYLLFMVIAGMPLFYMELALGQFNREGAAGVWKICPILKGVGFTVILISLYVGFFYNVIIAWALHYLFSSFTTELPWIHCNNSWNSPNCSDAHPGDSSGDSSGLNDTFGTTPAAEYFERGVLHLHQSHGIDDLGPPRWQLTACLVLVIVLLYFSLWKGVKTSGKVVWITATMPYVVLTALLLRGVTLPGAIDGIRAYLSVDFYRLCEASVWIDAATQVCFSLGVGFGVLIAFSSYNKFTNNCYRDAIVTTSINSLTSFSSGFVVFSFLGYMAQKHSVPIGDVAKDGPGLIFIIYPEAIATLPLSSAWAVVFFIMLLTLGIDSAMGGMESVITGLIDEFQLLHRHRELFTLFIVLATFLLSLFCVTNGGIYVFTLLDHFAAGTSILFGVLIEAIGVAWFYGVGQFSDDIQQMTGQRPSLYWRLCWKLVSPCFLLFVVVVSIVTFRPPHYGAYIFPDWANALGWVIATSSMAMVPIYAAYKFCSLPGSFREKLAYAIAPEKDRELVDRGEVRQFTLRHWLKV
HIV Rev-RRE inh = HIV Rev-RRE protein-RNA interaction inhibition; actives 0.79% (n = 97,000); inhibition, % at 8 µM; Rev peptide-RRE RNA binding, FRET; P05866;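 active means inhibition above the screen-wide mean plus 3 SD, cut at about 35% in these data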
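Probe or stimulus: fluorescein-Rev peptide as binding partner; assay system: Cy5-tagged RRE RNA duplex with fluorescein-tagged Rev peptide; timing: 5 min compound–RNA preincubation, then 15 min with peptide, 25 °C; medium: HEPES pH 7.5 buffer with KCl, MgCl2, NaCl and EDTA; signal: fluorescein-to-Cy5 FRET, 480 nm excitation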
Cav3 T inh = inhibitors of human Cav3.2 T-type calcium channel; B-score at 10 µM; actives 4% (n = 100,000); Cav3.2-expressing cells, Fluo-4 calcium fluorescence FDSS; stronger effect = lower value; O95180; AID 449739;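 active means single-dose well whose peak fluorescence ratio is a statistical outlier from its plate by either plate-standardised score or position-corrected B-score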
EphB4 ephrin blk = blocks human EphB4 binding to ephrin-B2; P54760; EphB4 LBD / TNYL-RAW-Alexa532 peptide, fluorescence polarization; inhibition, % at 7 µM; actives 0.15% (n = 97,000); AID 720;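 active means inhibition above the screen-wide mean inhibition plus 3 SD, cut at about 15% in these data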
Large screens that a line does not name were inactive; [ ] = another dose, or the depositor's remark. Shown are actives, neighbours in structure and some others; about 5.4% of the full set was active somewhere.

Cn1c(/C=N/NC(=O)c2ccccc2Br)nc2ccccc21	Cav3 T inh -4.34
COc1ccccc1CNC(=O)C1CC2Cn3c(nc4cc(Cl)c(Cl)cc43)C2N1C (stereo unspecified)	none (no result: HIV Rev-RRE inh, EphB4 ephrin blk)
Fc1ccc(C(c2nnnn2C2CCCC2)N(Cc2ccco2)CC2CCCO2)cc1 (stereo unspecified)	Cav3 T inh -3.96
CCN=c1sc2ccccc2n1CC(O)COc1ccccc1 (stereo unspecified)	Cav3 T inh -4.17
Clc1ccc(C(c2nnnn2CCc2ccccc2)N2CCSCC2)cc1 (stereo unspecified)	Cav3 T inh -6.8
O=C(c1ccc([N+](=O)[O-])cc1)N(Cc1ccc(Cl)cc1)N1C(=O)CCCC1=O	hDAT+cocaine -6.56
O=c1cc2c(nn1Cc1c(Cl)cccc1Cl)-c1ccccc1CC2	none
CC(C)(C)NC(=O)[C@@H]1C[C@@H]2CCCC[C@@H]2CN1C[C@@H](O)[C@H](Cc1ccccc1)NC(=O)[C@H](CC(N)=O)NC(=O)c1ccc2ccccc2n1	Cav3 T inh -5.59 (no result: HIV Rev-RRE inh, EphB4 ephrin blk)
CCN(c1cccc(C(F)(F)F)c1)S(=O)(=O)c1ccc2c(c1)CCN2C(=O)C1CC1	Cav3 T inh -4.7
COc1ccccc1/C=C/C(=O)NCC(=O)N/N=C/c1cc(Br)ccc1OC	Cav3 T inh -9.3
O=C(CCN1CCCCC1)c1ccc2c(c1)OCCO2	hDAT+cocaine 4.8
O=C1[C@H]2[C@H](C=CC[C@H]2C(=O)N2CCOCC2)CCN1Cc1ccccc1	none (no result: HIV Rev-RRE inh, EphB4 ephrin blk)
COc1ccc(-n2c(Cc3cccn3C)nnc2SCC(=O)Nc2ccccc2F)cc1	Cav3 T inh -4.4 (no result: HIV Rev-RRE inh, EphB4 ephrin blk)
O=c1c2ccccc2nc(-c2ccoc2)n1CCc1ccccc1	EphB4 ephrin blk 16
CC(C)(C)OC(=O)COc1cc(OCC(=O)OC(C)(C)C)c2c(=O)cc(-c3ccccc3)oc2c1	Cav3 T inh -4
Cc1ccc(C(C(=O)NC2CCCCC2)N(Cc2ccco2)C(=O)Cn2cnc3ccccc32)cc1 (stereo unspecified)	Cav3 T inh -5.15
CCOC(=O)C1=C(CNCCc2ccc(Cl)cc2)NC(=O)NC1c1ccc2c(c1)OCO2 (stereo unspecified)	Cav3 T inh -4.57
O=C(NCC1(c2ccccc2)CCCC1)c1cccc(Br)c1	Cav3 T inh -7.5
Nc1cc(-c2ccc(Cl)cc2)nn1S(=O)(=O)c1ccc(Cl)cc1	none
COc1ccc(N2CCN(C(c3ccccc3)c3nnnn3Cc3ccc(F)cc3)CC2)cc1 (stereo unspecified)	Cav3 T inh -4.56
CC(C)CN(CC(C)C)S(=O)(=O)c1cc([N+](=O)[O-])ccc1N1CCCCCC1	Cav3 T inh -5.2
CCC1Oc2ccc(C)cc2N(CC(=O)N(Cc2ccc(C)o2)C2CCCC2)C1=O (stereo unspecified)	none (no result: hDAT+cocaine, Cav3 T inh)
O=C(Nc1ccc2c(c1)OCO2)C(c1ccccc1)N1CCCCC1 (stereo unspecified)	none (no result: HIV Rev-RRE inh, EphB4 ephrin blk)
Cc1cccc(NC(=O)C(c2cccc([N+](=O)[O-])c2)N2CCCCC2)c1 (stereo unspecified)	Cav3 T inh -8
O=c1c2ccccc2nnn1CSc1nnc(C2COc3ccccc3O2)n1-c1ccccc1 (stereo unspecified)	Cav3 T inh -6.1 (no result: HIV Rev-RRE inh, EphB4 ephrin blk)
CCCCCCC1CCC(C(=O)NC(CCSC)C(=O)NC(C(=O)OC)C(C)C)CC1 (stereo unspecified)	Cav3 T inh -6.8
Cc1cccc(C)c1OCC(O)CNS(=O)(=O)c1ccccc1C(=O)N1CCCCC1 (stereo unspecified)	none
CCO[C@@H]1OC(C(=O)N2CCN(Cc3ccc4c(c3)OCO4)CC2)=C[C@H](C2CC2)[C@H]1CCCO	none (no result: HIV Rev-RRE inh, EphB4 ephrin blk)
CCn1nnnc1SCC(=O)NCc1ccco1	hDAT+cocaine -8.76 (no result: Cav3 T inh)
O=C(Cc1cccc2ccccc12)N/N=C/c1ccc(F)cc1	Cav3 T inh -4.04
O=C(NCCO)c1ccc2nc(-c3ccco3)c(-c3ccco3)nc2c1	none
CN1C(=O)C2(c3ccccc31)N(C)CC(c1ccccn1)C21SC(=S)N(Cc2ccco2)C1=O (stereo unspecified)	Cav3 T inh -4.7
Cc1ccc(N(CCCCN2C(=O)c3ccccc3C2=O)C(=O)c2cccs2)cc1	Cav3 T inh -5.8
COc1cc(/C=C(/C#N)c2nc3ccccc3[nH]2)ccc1Oc1ncccc1[N+](=O)[O-]	none
Cc1cccc(NC(=O)c2cccc(NS(=O)(=O)c3ccc(Cl)cc3)c2)c1	Cav3 T inh -9.6
Cn1c(SCC2CCCCC2)nnc1-c1ccncc1	hDAT+cocaine -7.9 (no result: HIV Rev-RRE inh, Cav3 T inh, EphB4 ephrin blk)
COc1ccc(/C=C2/SC(c3ccc(C)cc3)=NC2=O)cc1OC	HIV Rev-RRE inh 114[fluorescence artefact?]
COc1cc(/C=C(\C#N)C(=O)Nc2ccc(SC(F)F)cc2)cc(OC)c1OC	none
S=C(Nc1ccccc1)N1CCCCCC1	hDAT+cocaine -8.4
Cc1cccc2cc(C#N)c(NCCNC(=O)NC3CCCCC3)nc12	none
CCCCCNC(=O)C(C#N)c1nc2ccccc2nc1N1CCCC1 (stereo unspecified)	Cav3 T inh -7.1
Cc1ccc2nc(/C(C#N)=C\c3ccc([N+](=O)[O-])o3)[nH]c2c1	HIV Rev-RRE inh 64.4[fluorescence artefact?]
CC(=O)C(N=Nc1ccccc1)(Sc1nnc(-c2ccccc2)n1-c1ccccc1)C(=O)Nc1ccccc1 (stereo unspecified)	Cav3 T inh -6.67
COc1cc(/C=C2\SC(c3ccc(C)cc3)=NC2=O)cc(OC)c1OC	HIV Rev-RRE inh 51
COc1cc(-c2nnc(SC(C)C(=O)Nc3c(C)n(C)n(-c4ccccc4)c3=O)o2)cc(OC)c1OC (stereo unspecified)	none
COC(=O)C1C(=O)C2=C(CC1C)NC(C)=C(C(=O)OCc1ccc(OC)cc1)C2c1ccc(C)o1 (stereo unspecified)	none
CCOc1ccc(C2C(C#N)=C(N)SC(N)=C2C#N)c(OCC)c1	none
Cn1ncc(N=Cc2ccccc2)c1C(=O)Nc1cccc(Cl)c1	none
Cc1nonc1OCC(C)(COc1nonc1C)NC(=O)c1ccccc1	none
Cc1ccc(NC(=O)c2cc(NC(=O)C3CC=CCC3C(=O)O)ccc2N2CCOCC2)cc1Cl (stereo unspecified)	none
CC(C)c1ccc(CN2CC(C(=O)O)CC2=O)cc1 (stereo unspecified)	none
Cc1ccc(-c2nnc(Cc3ccc(Cl)cc3)o2)cc1	none
CN1C(=O)C2(c3ccccc31)N(C)CC(c1ccccc1)C21SC(=S)N(Cc2ccco2)C1=O (stereo unspecified)	none
CCn1cc(CNC(=O)CCSc2nc(-c3ccco3)cc(C(F)(F)F)n2)cn1	none
C=CCn1c(N2CCCCCC2)nc2c1c(=O)[nH]c(=O)n2C	none
Cc1ccc(S(=O)(=O)NC2CCCc3ccccc32)cc1C (stereo unspecified)	Cav3 T inh -4.17
COc1ccc(CNc2cc([N+](=O)[O-])ccc2OC)cc1	none
Cc1cc(C)c(C)c(S(=O)(=O)N2CCC(C(=O)OCC(=O)N3c4ccccc4NC(=O)C3(C)C)CC2)c1C	none
O=C1CC(N2CCN(c3nc4ccccc4s3)CC2)C(=O)N1c1cccc(F)c1 (stereo unspecified)	none
CCOC(=O)NC(Nc1cc(C)ccn1)(C(F)(F)F)C(F)(F)F	none
COc1ccccc1-c1nnc(SCC(=O)c2ccc(C3CCCCC3)cc2)n1Cc1ccco1	Cav3 T inh -4.7
CCCCn1c(CN2CCN(c3cccc(Cl)c3)CC2)nc2c1c(=O)n(C)c(=O)n2C	Cav3 T inh -6.88
O=C(NCCc1ccccc1)C(=O)NCC1(c2ccccc2)CCCC1	none
Cc1ccc(NC(=O)c2ccc(CN3CCN(C)CC3)cc2)cc1Nc1nccc(-c2cccnc2)n1	none (no result: HIV Rev-RRE inh, EphB4 ephrin blk)
Cc1ccc(CNC(=O)[C@H]2C[C@@H]2[C@H](NP(=O)(c2ccccc2)c2ccccc2)c2ccccc2)o1	none (no result: HIV Rev-RRE inh, EphB4 ephrin blk)
